Activity calls are given as the source filed them. The rule behind the calls is not given here.

Our source for the Activity values is ChEMBL document CHEMBL1240445, “Synthesis, antioxidant and DNA cleavage activities of novel indole derivatives” (Eur J Med Chem, 2010).

The nature of experiment [1]: Antioxidant activity assessed as ferric reduction. It counts as functional. The essentials:
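Reducing power: sample with 200 mmol/L sodium phosphate buffer (pH 6.6) and 2.5 mL 1% potassium ferricyanide, held 50 °C for 20 min, then 2.5 mL 10% (w/v) trichloroacetic acid added.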

The next experiment deals with Nucleic Acid. The experiment in a line: cleavage of Escherichia coli DNA by agarose gel electrophoresis. In kind it is nucleic-acid assay. The essentials:
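Genomic DNA from E. coli grown 24 h at 37 °C in nutrient broth, isolated by SDS lysis, phenol and chloroform:isoamyl alcohol extraction, ethanol precipitation. Samples (1 mg/ml stock in DMF) added to DNA, incubated 2 h at 37 °C, mixed 1:1 with bromophenol blue, run on agarose gel in TAE beside DNA marker, 50 V for 30 min.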

The nature of experiment [2]: Antioxidant activity assessed as equivalence of ascorbic acid. It counts as functional. The essentials:
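Phosphomolybdenum total antioxidant capacity: 10, 50 and 500 µg sample mixed with 1.9 mL reagent (0.6 M sulfuric acid, 28 mM sodium phosphate, 4 mM ammonium molybdate), heated 95 °C for 90 min, cooled; absorbance at 695 nm against blank. Expressed as ascorbic acid equivalents from an ascorbic acid standard graph.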

Experiment [3] has as its system Radical scavenging activity. Briefly: Antioxidant activity assessed as DPPH radical scavenging activity. It counts as functional. The essentials: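 DPPH method: 10, 50 and 100 µg sample or BHA brought to 100 µl with MeOH, plus 5 mL 0.1 mM methanolic DPPH, shaken, left 20 min at 27 °C; absorbance at 517 nm versus control lacking sample. % scavenging = [(control OD − sample OD)/control OD] × 100.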

In the case of `O=C1NC(=O)C(=C(/C=C/c2c[nH]c3ccccc23)c2ccccc2)C(=O)N1`, the result (in experiment [1]; with Nucleic Acid; in experiment [2]) was Active.

Take `O=C1NC(=O)C(=C(/C=C/c2c(-c3ccccc3)[nH]c3ccc(Cl)cc23)c2ccccc2)C(=O)N1`: the outcome (in the experiment with Nucleic Acid; in experiment [3]) was Active.

As to `O=C1NC(=O)C(=C(/C=C/c2c[nH]c3ccccc23)c2ccc(Cl)cc2)C(=O)N1`, the result (in experiment [1]; in the experiment with Nucleic Acid; in experiment [2]) was Active.

With `Cc1ccc2[nH]c(-c3ccccc3)c(/C=C/C(=C3C(=O)NC(=O)NC3=O)c3ccccc3)c2c1`, the outcome in the experiment with Nucleic Acid was Active.

Consider `Cc1ccc(C(/C=C/c2c[nH]c3ccccc23)=C2C(=O)NC(=O)NC2=O)cc1`, for which the outcome (in experiment [1]; in the experiment on Nucleic Acid; in experiment [2]) was Active.

Take `Cc1ccc(C(/C=C/c2c(-c3ccccc3)[nH]c3ccc(Cl)cc23)=C2C(=O)NC(=O)NC2=O)cc1`: the outcome (with Nucleic Acid; in experiment [3]) was Active.

`Cc1ccc2[nH]c(-c3ccccc3)c(/C=C/C(=C3C(=O)NC(=O)NC3=O)c3ccc(Cl)cc3)c2c1`: in the experiment on Nucleic Acid, the result was Active.

Regarding `Cc1ccc(C(/C=C/c2c(-c3ccccc3)[nH]c3ccc(C)cc23)=C2C(=O)NC(=O)NC2=O)cc1`, in the experiment with Nucleic Acid, the outcome was Active.

For `O=C1NC(=O)C(=C(/C=C/c2c(-c3ccccc3)[nH]c3ccc(Cl)cc23)c2ccc(Cl)cc2)C(=O)N1`, the outcome (with Nucleic Acid; in experiment [3]) was Active.
